Activity calls are given as the source filed them. The rule behind the calls is not given here.
How the values were obtained:
Galectin-9 = Galectin-9 (Homo sapiens, UniProt O00182); experiment: Binding affinity to galectin 9N terminal domain at 0 degC by fluorescence polarization assay
Galectin-3 = Galectin-3 (Homo sapiens, UniProt P17931); experiment: Binding affinity to galectin 3 at 20 degC by fluorescence polarization assay
Galectin-7 = Galectin-7 (Homo sapiens, UniProt P47929); experiment: Binding affinity to galectin 7 at 0 degC by fluorescence polarization assay
Sequence of Galectin-7 (P47929 whole entry): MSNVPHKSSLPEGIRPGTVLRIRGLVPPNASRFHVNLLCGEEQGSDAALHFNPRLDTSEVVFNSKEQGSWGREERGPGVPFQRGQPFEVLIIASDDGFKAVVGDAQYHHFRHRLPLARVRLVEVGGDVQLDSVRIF

Galectin-1 [1] = biological target: T1, Galectin-1 (Homo sapiens, UniProt P09382); experiment: Binding affinity to galectin 1 at 0 degC by fluorescence polarization assay
T1 sequence (P09382 whole entry, the tested form may be a part): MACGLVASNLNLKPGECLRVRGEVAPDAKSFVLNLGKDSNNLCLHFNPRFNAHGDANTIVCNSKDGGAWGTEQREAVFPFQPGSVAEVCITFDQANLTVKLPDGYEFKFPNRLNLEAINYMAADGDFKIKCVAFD

Galectin-8 = biological target: T2, Galectin-8 (Homo sapiens, UniProt O00214); experiment: (§1) Binding affinity to galectin 8N terminal domain at 20 degC by fluorescence polarization assay
T2 sequence (O00214 whole entry): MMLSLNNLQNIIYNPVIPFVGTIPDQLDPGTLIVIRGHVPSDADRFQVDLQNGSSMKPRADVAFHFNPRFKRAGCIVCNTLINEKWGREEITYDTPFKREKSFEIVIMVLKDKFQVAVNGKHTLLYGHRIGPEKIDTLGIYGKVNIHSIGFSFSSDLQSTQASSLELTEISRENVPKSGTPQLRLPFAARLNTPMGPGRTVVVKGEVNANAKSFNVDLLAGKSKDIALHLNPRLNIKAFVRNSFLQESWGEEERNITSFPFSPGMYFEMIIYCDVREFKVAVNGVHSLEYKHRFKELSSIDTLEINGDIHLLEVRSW

[2] = biological target: T3, Galectin-8 (Homo sapiens) (UniProt O00214); experiment: as §1
T3 sequence (whole entry): T2 sequence (O00214 whole entry)

Galectin-1 [3] = biological target: T1, Galectin-1; experiment: Binding affinity to galectin 1 at 20 degC by fluorescence polarization assay
PC-3 [4] = experiment: Antimigratory effect in human PC-3 cells assessed as cell motility at 100 nM after 24 hrs relative to control; assay type: functional, cell-based
Summary of the method: (§2)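 Cell motility of human A549 non-small-cell lung and PC-3 hormone-refractory prostate cancer cells measured by computer-assisted phase-contrast quantitative videomicroscopy over 12 h and 24 h with inhibitor at 1, 10 or 100 nM. Motility calculated in µm per hour and expressed as % of untreated control (100%). Triplicate experiments, mean ± SEM, Mann-Whitney test versus control.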

A549 [5] = experiment: Antimigratory effect in human A549 cells assessed as cell motility at 10 nM after 24 hrs relative to control; assay type: functional, cell-based; summary of the method: as §2
A549 [6] = experiment: Antimigratory effect in human A549 cells assessed as cell motility at 100 nM after 24 hrs relative to control; assay type: functional, cell-based; summary of the method: as §2
PC-3 [7] = experiment: Antimigratory effect in human PC-3 cells assessed as cell motility at 1 nM after 24 hrs relative to control; assay type: functional, cell-based; summary of the method: as §2

Sequence of Galectin-9 (O00182 whole entry, the tested form may be a part): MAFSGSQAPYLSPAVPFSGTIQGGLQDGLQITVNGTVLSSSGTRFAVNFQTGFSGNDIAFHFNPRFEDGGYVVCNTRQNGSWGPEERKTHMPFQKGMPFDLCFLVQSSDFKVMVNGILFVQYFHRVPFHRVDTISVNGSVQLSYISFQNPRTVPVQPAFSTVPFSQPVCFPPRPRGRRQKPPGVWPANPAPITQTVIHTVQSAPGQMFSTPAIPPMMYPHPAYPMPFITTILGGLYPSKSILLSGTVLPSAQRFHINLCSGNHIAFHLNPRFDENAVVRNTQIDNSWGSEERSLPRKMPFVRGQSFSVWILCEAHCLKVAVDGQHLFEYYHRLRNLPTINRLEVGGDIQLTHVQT
Sequence of Galectin-3 (P17931 whole entry): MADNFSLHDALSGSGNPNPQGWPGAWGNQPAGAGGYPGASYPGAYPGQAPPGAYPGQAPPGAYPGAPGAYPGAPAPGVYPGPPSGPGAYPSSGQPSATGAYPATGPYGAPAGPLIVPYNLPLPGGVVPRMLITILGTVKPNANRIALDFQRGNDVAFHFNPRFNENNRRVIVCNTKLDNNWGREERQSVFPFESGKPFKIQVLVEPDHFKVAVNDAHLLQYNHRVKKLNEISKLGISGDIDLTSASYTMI

Kd (Galectin-9) [µM]	Kd (Galectin-3) [µM]	Kd (Galectin-7) [µM]	Kd (Galectin-1 [1]) [µM]	Kd (Galectin-8) [µM]	Activity [2]	Kd (Galectin-1 [3]) [µM]	Structure (SMILES)	Activity (PC-3 [4])	Activity (A549 [5])	Activity (A549 [6])	Activity (PC-3 [7])
1.6	2.5	54	14	530	–	–	CO[C@@H]1O[C@H](CO)[C@@H](O[C@@H]2O[C@H](CO)[C@H](O)[C@H](O)[C@H]2O)[C@H](O)[C@H]1OC(=O)c1cccc2ccccc12	–	–	–	–
> 100	4.4	7.6	25	–	Active	–	CO[C@@H]1O[C@H](CO)[C@@H](O[C@@H]2O[C@H](CO)[C@H](O)[C@H](NC(=O)c3cccc4ccccc34)[C@H]2O)[C@H](O)[C@H]1NC(C)=O	–	–	–	–
2.8	10.7	48	–	100	–	14.7	O=C(O[C@H]1[C@@H](O)[C@@H](CO)O[C@@H](S[C@@H]2O[C@H](CO)[C@H](O)[C@H](OC(=O)c3ccc4ccccc4c3)[C@H]2O)[C@@H]1O)c1ccc2ccccc2c1	–	–	–	–
1.4	0.69	22	–	42	–	4.4	COc1cccc(C(=O)O[C@H]2[C@@H](O)[C@@H](CO)O[C@@H](S[C@@H]3O[C@H](CO)[C@H](O)[C@H](OC(=O)c4cccc(OC)c4)[C@H]3O)[C@@H]2O)c1	Active	Active	–	–
1.8	–	2.1	2	100	–	–	COc1cccc(C(=O)N[C@H]2[C@@H](O)[C@@H](CO)O[C@@H](S[C@@H]3O[C@H](CO)[C@H](O)[C@H](NC(=O)c4cccc(OC)c4)[C@H]3O)[C@@H]2O)c1	–	–	–	–
2.2	1.6	22	–	104	–	6.4	O=C(O[C@H]1[C@@H](O)[C@@H](CO)O[C@@H](S[C@@H]2O[C@H](CO)[C@H](O)[C@H](OC(=O)c3ccccc3)[C@H]2O)[C@@H]1O)c1ccccc1	–	–	–	–
490	59	550	–	1000	–	–	CC(=O)N[C@@H]1[C@@H](O)[C@H](O[C@@H]2O[C@H](CO)[C@H](O)[C@H](O)[C@H]2O)[C@@H](CO)O[C@H]1O	–	–	–	–
7	–	4.3	35	–	Active	–	O=C(N[C@H]1[C@@H](O)[C@@H](CO)O[C@@H](S[C@@H]2O[C@H](CO)[C@H](O)[C@H](NC(=O)c3ccccc3)[C@H]2O)[C@@H]1O)c1ccccc1	–	–	–	–
15	3.6	190	–	135	–	10.3	Cc1ccc(C(=O)O[C@H]2[C@@H](O)[C@@H](CO)O[C@@H](S[C@@H]3O[C@H](CO)[C@H](O)[C@H](OC(=O)c4ccc(C)cc4)[C@H]3O)[C@@H]2O)cc1	–	–	–	–
8.3	3.8	24	–	24	–	16.8	O=C(O[C@H]1[C@@H](O)[C@@H](CO)O[C@@H](S[C@@H]2O[C@H](CO)[C@H](O)[C@H](OC(=O)c3cccc4ccccc34)[C@H]2O)[C@@H]1O)c1cccc2ccccc12	–	–	Active	Active

Structure (SMILES)	Kd (Galectin-9) [µM]	Kd (Galectin-3) [µM]	Kd (Galectin-7) [µM]	Kd (Galectin-1 [1]) [µM]	Kd (Galectin-8) [µM]	Activity [2]	Kd (Galectin-1 [3]) [µM]	Activity (PC-3 [4])	Activity (A549 [5])	Activity (A549 [6])	Activity (PC-3 [7])
O=C(N[C@H]1[C@@H](O)[C@@H](CO)O[C@@H](S[C@@H]2O[C@H](CO)[C@H](O)[C@H](NC(=O)c3ccc4ccccc4c3)[C@H]2O)[C@@H]1O)c1ccc2ccccc2c1	0.73	0.16	1.7	9.6	> 100	–	–	–	–	–	–

Reference: ChEMBL document CHEMBL1151729 (J Med Chem, 2008)
